Compounds with a hit are over-represented: about 2.4% of the library has one in this group of screens.
Ecoli rRNA inh – inhibits bacterial ribosomal RNA function over humanized ribosomes. 1.6% of 350,000 active. AID 720706. E. coli WT GFP vs humanized-ribosome RFP mutants, fluorescence, 24 h; hits give low values; DMSO median 0, no signal -100. GFP signal change (wild-type ribosome), % (concentration not given with the values);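 active means significant combined selectivity score with lowered wild-type GFP, culture density cut under 30%, mutant RFP and density less affected; inactive means any of these conditions unmet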
CASP6 VEID inh – blocks human caspase-6 cleavage activity. inhibition, % at 12.5 µM. 0.53% of 350,000 active. purified caspase-6, Z-VEID-R110 cleavage fluorescence;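 active means mean inhibition across replicates at least about 35%, with every replicate also reaching that limit, limit read from the data; inconclusive means only one of the two criteria met; inactive means neither criterion met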
ERAP1 HTS inh – ERAP1 (human) enzyme inhibition. Q9NZ08. AID 652197. 0.15% of 340,000 active. inhibition, % at 10.7 µM. recombinant ERAP1, Leu-AMC fluorescence, 60 min;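 active means mean replicate inhibition of at least 30%, or all replicates individually reaching that 30% level; inactive means mean below 30% and not every replicate reaching it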
Target sequence (Q9NZ08 whole entry, looked up): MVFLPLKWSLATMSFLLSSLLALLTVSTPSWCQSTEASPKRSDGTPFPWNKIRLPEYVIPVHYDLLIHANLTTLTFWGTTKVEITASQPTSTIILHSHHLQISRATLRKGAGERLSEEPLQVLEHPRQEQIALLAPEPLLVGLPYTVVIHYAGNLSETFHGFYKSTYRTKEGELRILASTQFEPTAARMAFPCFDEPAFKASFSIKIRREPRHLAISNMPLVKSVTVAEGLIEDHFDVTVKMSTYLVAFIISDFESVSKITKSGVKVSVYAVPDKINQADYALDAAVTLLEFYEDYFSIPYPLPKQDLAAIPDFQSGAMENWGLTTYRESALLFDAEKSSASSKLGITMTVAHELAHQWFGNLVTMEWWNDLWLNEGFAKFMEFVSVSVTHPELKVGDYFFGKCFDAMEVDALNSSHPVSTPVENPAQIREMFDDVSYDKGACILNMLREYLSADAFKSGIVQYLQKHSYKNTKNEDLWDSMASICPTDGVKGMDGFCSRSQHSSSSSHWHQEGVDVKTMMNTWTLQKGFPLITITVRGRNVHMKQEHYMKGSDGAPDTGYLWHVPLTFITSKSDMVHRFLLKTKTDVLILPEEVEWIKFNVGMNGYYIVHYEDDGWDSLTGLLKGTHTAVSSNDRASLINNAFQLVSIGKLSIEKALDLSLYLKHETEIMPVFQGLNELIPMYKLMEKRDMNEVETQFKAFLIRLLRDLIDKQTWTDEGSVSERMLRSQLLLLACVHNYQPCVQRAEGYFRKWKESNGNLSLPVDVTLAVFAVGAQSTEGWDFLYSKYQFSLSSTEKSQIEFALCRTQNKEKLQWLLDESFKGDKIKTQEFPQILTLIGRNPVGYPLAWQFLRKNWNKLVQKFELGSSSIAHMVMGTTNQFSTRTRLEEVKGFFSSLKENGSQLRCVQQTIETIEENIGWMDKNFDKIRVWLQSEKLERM
ARNT-TACC3 inh – disrupts binding between human ARNT and TACC3. AlphaScreen His-ARNT PAS-B/GST-TACC3 binding, luminescence; TACC3 fragment carries E629A point mutation. inhibition, % at 9.99 µM. 0.66% of 390,000 active;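 active means mean inhibition of replicates at least 50% and at least half of replicates each reaching 50%; inconclusive means half or more replicates reach 50% but mean below 50%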
PGC1a acetyl inh – lowers PGC1a acetylation signal in U2OS cells. inhibition, % at 15.6 µM. AID 651687. AlphaScreen anti-acetyl-lysine; with virally co-expressed GCN5 acetyltransferase. 0.17% of 350,000 active;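 active means every replicate shows inhibition of at least 40%; inconclusive means mean inhibition at least 40% but some replicate below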
S100A4 MyoIIA – S100A4-myosin IIA interaction inhibition | P26447 | S100A4/TAMRA-MyoIIA peptide fluorescence polarization | inhibition, % at 10.7 µM | 0.14% of 360,000 active | AID 652163;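 active means mean inhibition of at least 70% across replicates, with every replicate also reaching that level; inconclusive means mean inhibition reaches 70% but some replicates fall short; inactive means mean inhibition below 70%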
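Test system: S100A4 monomer protein. Medium: HEPES buffer with Ca2+, pH 7.2. Reagent: fluorescent myosin IIA peptide, 5 nM. Compound dosing: single-point compound testing. Timing: 5 min between mix addition and reading. Benchmarks: DMSO neutral and TFP positive wells.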
Each line names hits and unclear results; the compound was inactive in the other large screens.

O=C(NCC[C@H]1CC[C@@H](NC(=O)C2CC2)[C@@H](CO)O1)c1cnccn1	none
COc1ccc(OCC(O)CN2CCN(Cc3ccc4c(c3)OCO4)CC2)cc1 (stereo unspecified)	ARNT-TACC3 inh 47.1 (no result: Ecoli rRNA inh, PGC1a acetyl inh)
COc1cccc(/C=N/NC(=O)C(=O)NCc2ccco2)c1OC	none (no result: Ecoli rRNA inh, CASP6 VEID inh, ERAP1 HTS inh, PGC1a acetyl inh, S100A4 MyoIIA)
Cc1ccc(/C=C2/C(=O)ON=C2c2ccccc2)o1	CASP6 VEID inh 59.6 (no result: ERAP1 HTS inh)
CCOC(=O)c1cc(S(=O)(=O)NCc2ccc3c(c2)OCO3)cn1C	none
CCC(CC)C(=O)N(CCc1ccc(OC)cc1)Cc1nc2ccccc2c(=O)[nH]1	Ecoli rRNA inh -51.4
Cc1noc(C)c1COc1cccc(C(=O)Oc2ccc3c(c2)OCO3)c1	Ecoli rRNA inh -35.2
O=S(=O)(NCCSc1ccc(Cl)cc1)c1ccc2c(c1)OCCO2	none (no result: Ecoli rRNA inh, CASP6 VEID inh, ERAP1 HTS inh, ARNT-TACC3 inh, S100A4 MyoIIA)
CS(=O)(=O)NCCSCc1ccccc1	none (no result: Ecoli rRNA inh, CASP6 VEID inh, ERAP1 HTS inh, S100A4 MyoIIA)
CC(=O)OCC1=C(C(=O)O)N2C(=O)C(NC(=O)c3ccc(COc4cccc(Cl)c4Cl)o3)C2SC1 (stereo unspecified)	Ecoli rRNA inh -26, CASP6 VEID inh 55 (no result: PGC1a acetyl inh)
O=C(/C=C/c1ccc([N+](=O)[O-])cc1)Nc1cccc(S(=O)(=O)NC2=NCCCCC2)c1	Ecoli rRNA inh -9.4 (no result: PGC1a acetyl inh)
O=C(Nc1ccc(C(=O)O)cc1)/C(=C\C=C\c1ccccc1)NC(=O)c1ccccc1Br	Ecoli rRNA inh -16
CC1=C(C(=O)OCc2ccccc2)C(c2ccc(-c3ccccc3)cc2)NC(=O)N1CCCCCC(=O)O (stereo unspecified)	Ecoli rRNA inh -34
Cn1cc(/C=C2\SC(=O)N(c3ccc(O)cc3)C2=O)c2ccccc21	Ecoli rRNA inh -34.5
Fc1ccc(CO/N=C/C2=C(Cl)c3ccccc3CC2)cc1	PGC1a acetyl inh 79.1 (no result: Ecoli rRNA inh, CASP6 VEID inh, ERAP1 HTS inh, S100A4 MyoIIA)
COCCCN(C(=S)Nc1cc(Cl)cc(Cl)c1)C(C)c1ccccn1 (stereo unspecified)	Ecoli rRNA inh -39
CC(CC(=O)Nc1ccc2c(c1)c(=O)n(C)n2-c1cccs1)c1ccccc1 (stereo unspecified)	CASP6 VEID inh 37 (no result: ARNT-TACC3 inh)
CN(C)c1ccc(NC(=O)C2C3C=CC(C3)C2C(=O)O)cc1 (stereo unspecified)	CASP6 VEID inh 42
O=Cc1c(-c2ccc(Cl)cc2)oc2ccc(O)cc12	Ecoli rRNA inh -30.2 (no result: ARNT-TACC3 inh)
C[C@H](CO)N1C[C@H](C)[C@H](CN(C)C(=O)c2ccc3c(c2)OCO3)Oc2ncc(C3=CCCC3)cc2C1=O	none
COC(=O)c1cc(Br)cn1S(=O)(=O)c1ccccc1	none
O=C(Cc1ccccn1)N[C@H]1CC[C@H](CCn2cc(-c3ccccc3)nn2)O[C@@H]1CO	none
C/C(=N\N=C1\NC(=O)C(Cc2ccccc2)S1)c1ccccc1 (stereo unspecified)	Ecoli rRNA inh -52
COc1ccc(CC2(CO)COc3ccccc3C2=O)cc1 (stereo unspecified)	Ecoli rRNA inh -28.5 (no result: PGC1a acetyl inh)
CN(C)S(=O)(=O)c1cccc(COC(=O)c2ccc(Cl)cc2O)c1	none (no result: ERAP1 HTS inh, PGC1a acetyl inh)
CN(Cc1cccc(F)c1)C(=O)CN1CCN(S(=O)(=O)c2ccc3c(c2)OCCCO3)CC1	none
COc1ccccc1CC(=O)NCCc1ccccc1	none (no result: PGC1a acetyl inh)
CC(=O)Nc1ccc(NC(=O)c2ccc(-c3ccc([N+](=O)[O-])cc3)o2)cc1	none
CCOC(=O)c1c(CSC(=N)N)n(-c2ccc(C)cc2)c2cc(Br)c(OC(C)=O)cc12	none (no result: Ecoli rRNA inh, CASP6 VEID inh, ERAP1 HTS inh, S100A4 MyoIIA)
CO[C@H]1CN(C)C(=O)c2ccc(NC(=O)c3ccccc3F)cc2OC[C@H](C)NC[C@@H]1C	S100A4 MyoIIA 126.4 (no result: ARNT-TACC3 inh)
N=C1SCC(=O)N1c1ncc(Cc2ccc(F)cc2)s1	Ecoli rRNA inh -47.5
C[C@@H]1CN([C@@H](C)CO)C(=O)c2cc(C#CCc3ccccc3)cnc2O[C@H]1CN(C)C(=O)C1CC1	none
COc1ccc(-c2ccc(C3[C@H]4CNC[C@@H]3N4S(=O)(=O)c3cccc(OC)c3)cc2)cc1 (stereo partly specified)	none (no result: ARNT-TACC3 inh)
Cc1ccc(/C=C/C(=O)O)cc1S(=O)(=O)N1CCc2ccccc21	Ecoli rRNA inh -32.4 (no result: PGC1a acetyl inh)
Cc1noc(NS(=O)(=O)c2ccc(NC(=O)c3ccc(OC(C)C)cc3)cc2)c1C	Ecoli rRNA inh -31 (no result: PGC1a acetyl inh)
C=CCN(c1ccc(OC)cc1)S(=O)(=O)c1ccc(Cl)c(C(=O)OCC(=O)c2c(N)n(C)c(=O)n(C)c2=O)c1	none (no result: Ecoli rRNA inh)
COc1ccc(S(=O)(=O)NCCSc2ccc(Cl)cc2)cc1OC	Ecoli rRNA inh -38
CC(=NNC(=S)Nc1cccc(C)c1)c1ccccn1	none (no result: CASP6 VEID inh, PGC1a acetyl inh)
CCN(CC)CCN(C(=O)c1ccccc1OC)c1nc2ccc(F)cc2s1	Ecoli rRNA inh -22.3 (no result: PGC1a acetyl inh)
O=C(O)CC(Sc1n[nH]c(=S)s1)C(=O)O (stereo unspecified)	ERAP1 HTS inh 34.0
CCC(=O)N1CC2(CCN(S(C)(=O)=O)CC2)c2c(n(C)c3cc(OC)ccc23)[C@@H]1CO	none (no result: CASP6 VEID inh, ERAP1 HTS inh, ARNT-TACC3 inh, S100A4 MyoIIA)
CC(=O)c1ccc(S(=O)(=O)N2CCN(C(=O)c3ccc(-n4cncn4)c([N+](=O)[O-])c3)CC2)cc1	CASP6 VEID inh 54
C[C@@H]1CN([C@H](C)CO)S(=O)(=O)c2ccc(C#CCN(C)C)cc2O[C@@H]1CN(C)Cc1ccc(F)cc1	none
Cc1nnc(SCC(=O)N(CC(C)C)C2CCS(=O)(=O)C2)s1 (stereo unspecified)	none
Cc1ccc(-n2nnnc2-c2ccccc2Br)cc1	Ecoli rRNA inh -28 (no result: ARNT-TACC3 inh)
Nn1c(=S)[nH]c2sc3c(c2c1=O)CCCC3	Ecoli rRNA inh -21 (no result: PGC1a acetyl inh)
COCC(=O)N1CC2(CCN(Cc3ccccc3)CC2)c2c([nH]c3cc(OC)ccc23)[C@@H]1CO	none (no result: ARNT-TACC3 inh)
C[C@@H]1CN([C@H](C)CO)C(=O)c2cc(Br)cnc2O[C@H]1CN(C)CC1CCCC1	CASP6 VEID inh 62
Cc1ccccc1S(=O)(=O)NCC[C@H]1CC[C@@H](NC(=O)C2CCC2)[C@H](CO)O1	none
CC1=C(O)C(=O)C(C2=C(O)C(=O)C(C)=C(O)C2=O)=C(O)C1=O	ARNT-TACC3 inh 66.1
O=C(O)CN1C(=O)/C(=C\c2cc(Br)ccc2OCc2ccc(Cl)cc2)SC1=S	CASP6 VEID inh 77.2 (no result: PGC1a acetyl inh)
COc1ccc2c3c(n(C)c2c1)[C@@H](CO)N(C(=O)c1ccccc1)CC31CN(Cc2ccccc2OC)C1	none (no result: CASP6 VEID inh, ERAP1 HTS inh, ARNT-TACC3 inh, PGC1a acetyl inh, S100A4 MyoIIA)
ONC(=Nc1ccccc1Cl)c1c(F)cccc1F	Ecoli rRNA inh -37.0 (no result: PGC1a acetyl inh)
Cc1cc(C)nc(N2CCC(C(=O)NCc3ccco3)CC2)n1	PGC1a acetyl inh 94.9 (no result: Ecoli rRNA inh, CASP6 VEID inh, ERAP1 HTS inh, S100A4 MyoIIA)

High-throughput results deposited in PubChem by Broad Institute.
